This note sets out measurements from ChEMBL document CHEMBL5038610, “Ligand-based rational design, synthesis and evaluation of novel potential chemical chaperones for opsin” (Eur J Med Chem, 2021).

SMILES strings stand for the structures. Active and inactive are the calls of the source.

The test system of series [1] is U2OS. The series is described as follows: Effect on His-tagged human P23H rhodopsin expressed in U2OS cells assessed as increase localization of P23H rhodopsin using […] as substrate at 17 to 20 uM incubated for overnight and measured by immunofluorescence microscopy analysis. Type of series: functional, cell-based. Conditions: dose 17-20 µM, time 12.0 hrs. The gist of the method: (§1)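 U2OS cells stably carrying C-terminal His-tagged human P23H rhodopsin, grown on polylysine coverslips. Incubated overnight in the dark with 1 μg/mL tetracycline plus compound at 17 or 20 μM (DMSO ≤0.1%); 9-cis-retinal at 5 μM serves as control. Cells fixed in 4% PFA. Surface rhodopsin stained with RetP1 before permeabilisation, total rhodopsin with anti-His after 0.1% Triton. Epifluorescence imaging, 3 independent experiments.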

For series [2], the species on record is Bos taurus. The series is described as follows: Binding affinity to bovine opsin assessed as rate constant preincubated for 30 mins followed by […] addition and measured after 30 mins by UV-visible spectra method. Conditions: time 60.0 min. In outline:
(§2)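 Opsin from bovine rod outer segments diluted to ~20-25 μM in PBS with 1% N-dodecyl-β-maltoside. Bleached with 532 nm green light, then pre-incubated with compound for 30 min at room temperature. 9-cis-retinal added, equimolar to opsin. Isorhodopsin formation read at 485 nm over 0–29 min. One-phase association fit gives the pseudo-first-order k, compared with DMSO vehicle. At least three repeats.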

In series [3] the test system is HepG2. The series is described as follows: Cytotoxicity against human HepG2 cells assessed as reduction in cell viability at 25 uM measured after 24 hrs by Cell-titre blue assay. Type of series: toxicity, cell-based. The following applies: hepg2, 24 h. The gist of the method:
(§3)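 HepG2 (DMEM) or ARPE-19 (DMEM/F12) cells seeded at 1 × 10⁴ per well. Next day given medium with 2% FBS and 1 g/L glucose containing 25 μM compound, for 24 h at 37 °C. CellTiter Blue then added for 4 h; fluorescence read at 560/590 nm. Viability expressed as % of DMSO-treated cells; at least three independent measurements.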

In series [4] the test system is ARPE-19. The series is described as follows: Cytotoxicity against human ARPE-19 cells assessed as reduction in cell viability at 25 uM measured after 24 hrs by Cell-titre blue assay. Type of series: toxicity, cell-based. Conditions: arpe-19, 24 h. The gist of the method:
as §3

The test system of series [5] is U2OS. The series is described as follows: Effect on His-tagged human P23H rhodopsin expressed in U2OS cells assessed as increase localization of P23H rhodopsin using […] as substrate at 17 uM incubated for overnight and measured by immunofluorescence microscopy analysis. Type of series: cell-based. Conditions: time 12.0 hrs. The gist of the method:
as §1

Series [6] can be described thus: Half life of compound. It counts as physicochemical.
Series [7] deals with Rhodopsin (Bos taurus) (UniProt P02699). The series is described as follows: Binding affinity to bovine rhodopsin assessed as rate constant preincubated for 30 mins followed by […] addition and measured after 30 mins by UV-visible spectra method. The following applies: time 60.0 min. The gist of the method: as §2
Sequence of Rhodopsin (Bos taurus) (P02699 whole entry): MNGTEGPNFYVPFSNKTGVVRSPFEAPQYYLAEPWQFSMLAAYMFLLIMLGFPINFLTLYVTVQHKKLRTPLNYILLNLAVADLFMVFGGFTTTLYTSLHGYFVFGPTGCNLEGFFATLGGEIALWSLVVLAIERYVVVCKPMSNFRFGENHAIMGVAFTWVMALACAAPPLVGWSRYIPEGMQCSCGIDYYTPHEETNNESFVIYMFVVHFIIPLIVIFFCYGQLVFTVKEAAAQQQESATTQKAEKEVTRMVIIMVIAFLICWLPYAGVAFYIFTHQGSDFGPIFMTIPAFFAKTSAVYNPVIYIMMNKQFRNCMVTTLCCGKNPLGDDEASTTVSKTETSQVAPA

On to `Cc1cccc(C)c1N1CCN(C(=O)c2ccc(C#N)cc2)CC1`, for which, in series [1], the result was Active.

As for `O=Cc1ccc(C(=O)N2CCN(c3cc(C(F)(F)F)cc(C(F)(F)F)c3)CC2)cc1`, the K in series [2] worked out at 0.64 min⁻¹. Further, the Activity result in series [3] and in series [4] was “Non-Toxic” in each case. Moreover, in series [1], the result was Active.

In the case of `CC1=C(/C=C/C(C)N2CCc3cc(C=O)ccc3C2)C(C)(C)CCC1` (stereo unspecified), the Activity result in series [3] and in series [4] was “Non-Toxic” throughout.

Take `C=CC(=O)Nc1ccc(NC(=O)c2cc(C(F)(F)F)cc(C(F)(F)F)c2)cc1`: the outcome in series [1] was Active.

Turning to `CC1=C(CNc2ccc(C#N)cc2)C(C)(C)CCC1`, the K in series [2] came to 0.31 min⁻¹. In series [5], the outcome was Active. Moreover, the Activity in series [3] came out at 25%.

In the case of `Cc1cccc(C)c1/C=C/C(=O)NCc1ccc(C(=O)O)cc1`, the result in series [1] was Active.

For the compound `CC1=C(/C=C/C(=O)N2CCC(C(N)=O)CC2)C(C)(C)CCC1`, the outcome in series [1] was Active.

As usually defined, the half-life is the time needed for the level to fall by half in the phase considered. Read a high half-life as slow loss. Consider `CC(=O)/C=C/C1=C(C)CCCC1(C)C` [BETA-IONONE], for which, in series [2], the K was determined as 0.2 min⁻¹. Further, the Activity entry in series [3] and in series [4] was “Non-Toxic” in each case. This compound displayed a half-life in series [6] of 3.6 min.

Consider `O=C(O)c1ccc(COC(=O)c2cc(C(F)(F)F)cc(C(F)(F)F)c2)cc1`, for which, in series [5], the result was Active. Further, the Activity entry in series [3] and in series [4] was “Non-Toxic” in each case. Also, the K in series [7] worked out at 0.62 min⁻¹.

Regarding `C=C(C(=O)Nc1ccc(NC(=O)c2c(C)cccc2C)cc1)C(F)(F)F`, the result in series [1] was Active.

With `CC1=C(/C=C/C(=O)N2CCC(C#N)CC2)C(C)(C)CCC1`, the K in series [2] was determined as 0.63 min⁻¹. In series [3], the Activity is 50%.

For `Cc1cccc(C)c1-c1ccc(CNc2ccc(C(N)=O)cc2)o1`, the K in series [2] amounted to 0.61 min⁻¹.

Consider `C=CC(=O)Nc1ccc(NC(=O)c2c(C)cccc2C)cc1`, for which, in series [1], the result was Active.

For `O=Cc1ccc(N2CCN(C(=O)c3cc(C(F)(F)F)cc(C(F)(F)F)c3)CC2)cc1`, the K in series [2] came to 0.41 min⁻¹. Besides, the Activity entry in series [3] and in series [4] was “Non-Toxic” throughout. Moreover, in series [1], the outcome was Active.

`C=CC(=O)Nc1ccc(CNC(=O)c2c(C)cccc2C)cc1`: the K in series [2] amounted to 0.62 min⁻¹. The Activity result in series [3] and in series [4] was “Non-Toxic” each time.

In the case of `O=Cc1ccc(COC(=O)c2cc(C(F)(F)F)cc(C(F)(F)F)c2)cc1`, in series [5], the result was Active. The Activity entry in series [3] and in series [4] was “Non-Toxic” throughout. Moreover, in series [7], the K worked out at 0.44 min⁻¹.

As for `CC1=C(/C=C/C(=O)N2CCC(NC=O)CC2)C(C)(C)CCC1`, the outcome in series [1] was Active.

Take `Cc1cccc(C)c1N1CCN(C(=O)c2ccc(C(N)=O)cc2)CC1`: the Activity result in series [3] and in series [4] was “Non-Toxic” each time.

In the case of `CC1=C(CNc2ccc(C(=O)O)cc2)C(C)(C)CCC1`, in series [1], the result was Active.

For `NC(=O)c1ccc(N2CCN(C(=O)c3cc(C(F)(F)F)cc(C(F)(F)F)c3)CC2)cc1`, the K in series [2] came to 0.62 min⁻¹. In addition, the Activity entry in series [3] and in series [4] was “Non-Toxic” in each case. Moreover, the result in series [1] was Active.

For the compound `Cc1cccc(C)c1C(=O)N1CCN(c2ccc(C(=O)O)cc2)CC1`, in series [1], the outcome was Active.

As to `CC1=C(CNc2ccc(C(N)=O)cc2)C(C)(C)CCC1`, the K in series [2] came out at 0.59 min⁻¹. For the same compound, the outcome in series [1] was Active.

Take `Cc1cccc(C)c1NC(=O)/C=C/c1ccc(C=O)cc1`: the Activity entry in series [3] and in series [4] was “Non-Toxic” each time. Besides, in series [1], the outcome was Active.
